The values below come from ChEMBL document CHEMBL1125733, “Fluoronaphthyridines and -quinolones as antibacterial agents. 3. Synthesis and structure-activity relationships of new 1-(1,1-dimethyl-2-fluoroethyl), 1-[1-methyl-1-(fluoromethyl)-2-fluoroethyl], and 1-[1,1-(difluoromethyl)-2-fluoroethyl] substituted derivatives” (J Med Chem, 1991).

≈ marks a conversion by molar mass, not a printed value.

In one data set the test system is Klebsiella pneumoniae. In words: In vitro antibacterial activity against Klebsiella pneumoniae A 9664. In kind it is functional.
A short description of data set [1]: Compound was tested for the dose to protect 50% of mice from lethal infection against Streptococcus pneumoniae after peroral administration to OF1-strain of female Swiss mice. The data set is classed as functional. To be noted: po, read-out: PD50. An outline of the steps:
(§1)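 Compounds dissolved in sterile water and given orally to female OF1 Swiss mice weighing 18-25 g, five mice per group.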

For another data set, the system named is Streptococcus pneumoniae. In words: In vitro antibacterial activity against Streptococcus pneumoniae A 9585. The data set is classed as functional.
For a further data set, the system named is Enterococcus faecalis. Kind of data set: In vitro antibacterial activity against Enterococcus faecalis A 9809. In kind it is functional.
Data set [2] concerns Staphylococcus aureus. Kind of data set: In vitro antibacterial activity (minimum inhibitory concentration, MIC) against Staphylococcus aureus A 9537. In kind it is functional.
The test system of a further data set is Mus musculus. In words: Compound was evaluated in vivo in urine sample collected over 24 hours for its concentration after 40 mg/kg peroral administration to mice. In kind it is functional. Conditions: route oral. An outline of the steps: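 Mice were dosed at 40 mg/kg, either orally with a blunt needle and syringe or intramuscularly, with separate groups for each route. Blood was drawn from the orbital sinus at 5, 15, 30, 60, 120 and 180 min. Urine was pooled over 24 h. Drug levels were measured by agar disk diffusion microbioassay with Salmonella enteritidis A9531 as the assay organism.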

In the next data set the test system is Enterobacter cloacae. Kind of data set: In vitro antibacterial activity against Enterobacter cloacae A 9656. The data set is classed as functional.
For a further data set, the system named is Serratia marcescens. Kind of data set: In vitro antibacterial activity (minimum inhibitory concentration) against Serratia marcescens A 20019. In kind it is functional.
Data set [3] relates to Escherichia coli. In words: Compound was tested for the dose to protect 50% of mice from lethal infection against Escherichia coli A 15119 after peroral administration to OF1-strain of female Swiss mice. The data set is classed as functional. Conditions: po, read-out: PD50. An outline of the steps:
as §1

In a further data set the test system is Bacteroides fragilis. Kind of data set: Compound was tested in vitro for its antibacterial activity (minimum inhibitory concentration) against Bacteroides fragilis A 22862. The data set is classed as functional. To be noted: A22862.
A further data set relates to Canis familiaris. Kind of data set: Compound was evaluated in vivo in urine sample collected over 24 hours for its concentration after 25 mg/kg peroral administration to dogs. Conditions: route oral.
The test system of the next data set is Morganella morganii. In words: In vitro antibacterial activity against Morganella morganii A 15153. The data set is classed as functional.
The test system of data set [4] is Staphylococcus aureus. In words: In vitro antibacterial activity against Staphylococcus aureus A 24227. In kind it is functional.
Data set [5] has as its system Escherichia coli. In words: In vitro antibacterial activity against Escherichia coli A 15119. The data set is classed as functional.
A further data set relates to Pseudomonas aeruginosa. In words: Compound was tested in vitro for its antibacterial activity (minimum inhibitory concentration, MIC) against Pseudomonas aeruginosa A 9843. In kind it is functional.
The test system of the next data set is Proteus mirabilis. Kind of data set: In vitro antibacterial activity (minimum inhibitory concentration, MIC) against Proteus mirabilis A 9900. In kind it is functional.
For another data set, the system named is Haemophilus influenzae. Kind of data set: In vitro antibacterial activity against Haemophilus influenzae A 21515. The data set is classed as functional.

As to `CC(C)(C)n1cc(C(=O)O)c(=O)c2cc(F)c(N3CC[C@H](N)C3)nc21`, the MIC in the data set on Klebsiella pneumoniae was 0.03 µg/mL (≈ 0.0861 µM); in the data set with Streptococcus pneumoniae, 0.008 µg/mL (≈ 0.023 µM); against Enterococcus faecalis, 0.06 µg/mL (≈ 0.172 µM); against Staphylococcus aureus [2] it was 0.004 µg/mL (≈ 0.0115 µM); against Enterobacter cloacae, 0.03 µg/mL (≈ 0.0861 µM); in the data set on Serratia marcescens it was 0.25 µg/mL (≈ 0.718 µM). The MIC against Bacteroides fragilis amounted to 1 µg/mL (≈ 2.87 µM); with Morganella morganii, 0.13 µg/mL (≈ 0.373 µM); against Staphylococcus aureus [4], 0.002 µg/mL (≈ 0.00574 µM); in the data set with Escherichia coli [5], 0.016 µg/mL (≈ 0.0459 µM); against Pseudomonas aeruginosa it was 0.25 µg/mL (≈ 0.718 µM); in the data set with Proteus mirabilis it was 0.13 µg/mL (≈ 0.373 µM). Moreover, the ED50 is greater than 25 mg/kg in data set [1] and 1.2 mg/kg with Escherichia coli [3]. The UR in the data set on Mus musculus is reported as 10%; with Canis familiaris, 9%.

`CC(C)(C)n1cc(C(=O)O)c(=O)c2cc(F)c(N3CCNCC3)cc21` registered an S of 130 µg/mL. In the data set with Klebsiella pneumoniae, this compound showed an MIC of 0.06 µg/mL (≈ 0.173 µM). Besides, the MIC against Enterococcus faecalis amounted to 2 µg/mL (≈ 5.76 µM). This compound came in with an MIC with Staphylococcus aureus [2] of 0.25 µg/mL (≈ 0.72 µM). This compound also showed an MIC in the data set on Enterobacter cloacae of 0.13 µg/mL (≈ 0.374 µM). In the data set on Serratia marcescens, this compound displayed an MIC of 0.5 µg/mL (≈ 1.44 µM). The compound further returned an MIC in the data set with Morganella morganii of 0.25 µg/mL (≈ 0.72 µM). In the data set on Escherichia coli [5], the MIC was 0.06 µg/mL (≈ 0.173 µM). The MIC in the data set with Pseudomonas aeruginosa amounted to 0.5 µg/mL (≈ 1.44 µM). The MIC with Proteus mirabilis was 0.25 µg/mL (≈ 0.72 µM).

Compound `CC(C)(C)n1cc(C(=O)O)c(=O)c2cc(F)c(N3CCNCC3)nc21` had an S of 820 µg/mL. Also, the MIC against Klebsiella pneumoniae amounted to 0.03 µg/mL (≈ 0.0861 µM). Further, the MIC against Streptococcus pneumoniae turned out to be 1 µg/mL (≈ 2.87 µM). In addition, in the data set on Enterococcus faecalis, the MIC came out at 1 µg/mL (≈ 2.87 µM). The compound also showed an MIC in the data set on Staphylococcus aureus [2] of 0.06 µg/mL (≈ 0.172 µM). The compound further had an MIC against Enterobacter cloacae of 0.06 µg/mL (≈ 0.172 µM). In addition, in the data set with Serratia marcescens, the MIC is 0.06 µg/mL (≈ 0.172 µM). Also, the MIC with Haemophilus influenzae came out at 0.016 µg/mL (≈ 0.0459 µM). In the data set on Bacteroides fragilis, this compound had an MIC of 8 µg/mL (≈ 23 µM). Moreover, the MIC in the data set with Morganella morganii was determined as 0.06 µg/mL (≈ 0.172 µM). Besides, the MIC in the data set with Staphylococcus aureus [4] amounted to 0.25 µg/mL (≈ 0.718 µM). This compound gave an MIC in the data set on Escherichia coli [5] of 0.016 µg/mL (≈ 0.0459 µM). This compound also displayed an MIC in the data set with Pseudomonas aeruginosa of 0.5 µg/mL (≈ 1.44 µM). In the data set with Proteus mirabilis, the MIC came to 0.13 µg/mL (≈ 0.373 µM).

For the compound `CC(C)(CF)n1cc(C(=O)O)c(=O)c2cc(F)c(N3CCNCC3)nc21.Cl`, the S turned out to be 1600 µg/mL. The compound further gave an MIC with Klebsiella pneumoniae of 0.25 µg/mL. The MIC against Streptococcus pneumoniae was 0.5 µg/mL. The MIC against Enterococcus faecalis was found to be 2 µg/mL. The compound further registered an MIC in the data set with Staphylococcus aureus [2] of 0.25 µg/mL. In the data set on Enterobacter cloacae, this compound registered an MIC of 0.25 µg/mL. The MIC in the data set on Serratia marcescens came out at 0.25 µg/mL. This compound gave an MIC with Haemophilus influenzae of 0.13 µg/mL. The compound also yielded an MIC in the data set with Bacteroides fragilis of 16 µg/mL. The MIC in the data set with Morganella morganii amounted to 0.13 µg/mL. In the data set with Staphylococcus aureus [4], the MIC was 0.5 µg/mL. Further, the MIC in the data set on Escherichia coli [5] was 0.13 µg/mL. For the same compound, the MIC against Pseudomonas aeruginosa was 1 µg/mL. Also, the MIC in the data set with Proteus mirabilis worked out at 0.25 µg/mL.

Take `Cl.N[C@H]1CCN(c2nc3c(cc2F)c(=O)c(C(=O)O)cn3C(CF)(CF)CF)C1`: the MIC in the data set on Klebsiella pneumoniae stood at 2 µg/mL; in the data set on Streptococcus pneumoniae, 32 µg/mL; in the data set with Enterococcus faecalis, 32 µg/mL; in the data set on Staphylococcus aureus [2] it was 4 µg/mL; against Enterobacter cloacae, 2 µg/mL; against Serratia marcescens, 2 µg/mL. Further, the MIC came out at 0.25 µg/mL in the data set on Haemophilus influenzae; 125 µg/mL against Bacteroides fragilis; 2 µg/mL with Morganella morganii; 8 µg/mL against Staphylococcus aureus [4]; 0.5 µg/mL with Escherichia coli [5]; 32 µg/mL in the data set on Pseudomonas aeruginosa. Further, in the data set on Proteus mirabilis, the MIC was 2 µg/mL.
